Measurements published in article PMC5760440 (Journal of immunology (Baltimore, Md. : 1950), 2017).
Ends that are not written are not given here.

Legend:
[1] = tested on: A/J mice; test: Induction of myocarditis by immunization with SERCA2a peptides, histology; assay type: in vivo, mouse; conditions: individual peptide/CFA + PT; for Total inflammatory foci (Mean ± SEM): day 21, H&E heart sections; for Severity of lesions, Ventricle, Number of animals affected (%), Mild / Severity of lesions, Atria, Number of animals affected (%), Normal / Severity of lesions, Ventricle, Number of animals affected (%), Normal / Severity of lesions, Atria, Number of animals affected (%), Severe / Severity of lesions, Ventricle, Number of animals affected (%), Severe / Severity of lesions, Atria, Number of animals affected (%), Mild: day 21, H&E; for Severity of lesions, Ventricle, Number of animals affected (%), Mild / Severity of lesions, Atria, Number of animals affected (%), Mild: mild = 1–5 foci; for Severity of lesions, Atria, Number of animals affected (%), Normal / Severity of lesions, Ventricle, Number of animals affected (%), Normal: normal = 0 foci; for Severity of lesions, Atria, Number of animals affected (%), Severe / Severity of lesions, Ventricle, Number of animals affected (%), Severe: severe = 26 foci and above
How it was run: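 Mice got peptide/CFA emulsion (M. tuberculosis H37RA extract 5 mg/ml), 50–100 μg individual peptide, s.c. at inguinal and sternum sites on days 0 and 7. Pertussis toxin 100 ng/mouse i.p. on days 0 and 2. Controls: untreated, CFA+PT. Organs harvested day 21, formalin-fixed, 5 μm H&E sections ~150 μm apart. Blinded foci counts scored 0 / 1–5 / 6–25 / ≥26.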

[2] = tested on: LNCs; test: Cytokine secretion by restimulated LNCs, cytokine bead array; assay type: cell-based, mouse; conditions: supernatants of LNCs from mice immunized with the named peptide (Fig. S2c)

“SERCA2a 161-180: N-terminally acetylated 20-mer peptide of SERCA2a, residues 161-180 (Ac-ADIRLTSIKSTTLRVDQSIL; UniProt P16615 161-180, looked up, fragment)” was tested, and the “Total inflammatory foci (Mean ± SEM)” value ([1]; SEM) was 2.50 ± 0.64, the “Severity of lesions, Ventricle, Number of animals affected (%), Mild” value (shortened to “Severity of lesions, Ventricle … (%), Mild”) [1] was 3 (30) % and the “Severity of lesions, Atria, Number of animals affected (%), Normal” value (shortened to “Severity of lesions, Atria … (%), Normal”) [1] was 6. For the same substance, the “Severity of lesions, Ventricle, Number of animals affected (%), Normal” value (“Severity of lesions, Ventricle … (%), Normal” for short) [1] was 7, the “Severity of lesions, Atria, Number of animals affected (%), Severe” value (“Severity of lesions, Atria … (%), Severe” below) [1] was 0 (0) % and the “Severity of lesions, Ventricle, Number of animals affected (%), Severe” value (shortened to “Severity of lesions, Ventricle … (%), Severe”) [1] was 0 (0) %. For the same substance, the “Cytokine pattern of peptides inducing mild disease” value [2] was “underproduction of both IFN-γ and IL-17A”.
For “SERCA2a 591-610: N-terminally acetylated 20-mer peptide of SERCA2a, residues 591-610 (Ac-TFVGCVGMLDPPRIEVASSV; UniProt P16615 591-610, looked up, fragment)”, the “Total inflammatory foci (Mean ± SEM)” value [1] was 0, the “Severity of lesions, Atria, Number of animals affected (%), Mild” value (“Severity of lesions, Atria … (%), Mild” for short) [1] was 0 (0) % and the “Severity of lesions, Ventricle … (%), Mild” value [1] was 0 (0) %. The “Severity of lesions, Atria … (%), Normal” value [1] was 5, the “Severity of lesions, Ventricle … (%), Normal” value [1] was 5 and the “Severity of lesions, Atria … (%), Severe” value [1] was 0 (0) %. The “Severity of lesions, Ventricle … (%), Severe” value [1] was 0 (0) %.
In the case of “SERCA2a 601-620: N-terminally acetylated 20-mer peptide of SERCA2a, residues 601-620 (Ac-PPRIEVASSVKLCRQAGIRV; UniProt P16615 601-620, looked up, fragment)”, the “Total inflammatory foci (Mean ± SEM)” value [1] is reported as 0, the “Severity of lesions, Atria … (%), Mild” value [1] is reported as 0 (0) % and the “Severity of lesions, Ventricle … (%), Mild” value [1] is reported as 0 (0) %. The “Severity of lesions, Atria … (%), Normal” value [1] was 5, the “Severity of lesions, Ventricle … (%), Normal” value [1] was 5 and the “Severity of lesions, Atria … (%), Severe” value [1] was 0 (0) %. The “Severity of lesions, Ventricle … (%), Severe” value [1] was 0 (0) %.
With “SERCA2a 821-840: N-terminally acetylated 20-mer peptide of SERCA2a, residues 821-840 (Ac-RNPKEPLISGWLFFRYLAIG; UniProt P16615 821-840, looked up, fragment)” the “Total inflammatory foci (Mean ± SEM)” value [1] was 0, the “Severity of lesions, Atria … (%), Mild” value [1] was 0 (0) % and the “Severity of lesions, Ventricle … (%), Mild” value [1] was 0 (0) %. The “Severity of lesions, Atria … (%), Normal” value [1] was 5, the “Severity of lesions, Ventricle … (%), Normal” value [1] was 5 and the “Severity of lesions, Atria … (%), Severe” value [1] was 0 (0) %. For the same substance, the “Severity of lesions, Ventricle … (%), Severe” value [1] was 0 (0) %.
In the case of “SERCA2a 481-500: N-terminally acetylated 20-mer peptide of SERCA2a, residues 481-500 (Ac-KEFTLEFSRDRKSMSVYCTP; UniProt P16615 481-500, looked up, fragment)”, the “Total inflammatory foci (Mean ± SEM)” value [1] is reported as 0, the “Severity of lesions, Atria … (%), Mild” value [1] is reported as 0 (0) % and the “Severity of lesions, Ventricle … (%), Mild” value [1] is reported as 0 (0) %. For the same substance, the “Severity of lesions, Atria … (%), Normal” value [1] was 5, the “Severity of lesions, Ventricle … (%), Normal” value [1] was 5 and the “Severity of lesions, Atria … (%), Severe” value [1] was 0 (0) %. For the same substance, the “Severity of lesions, Ventricle … (%), Severe” value [1] was 0 (0) %.
For “SERCA2a 171-190: N-terminally acetylated 20-mer peptide of SERCA2a, residues 171-190 (Ac-TTLRVDQSILTGESVSVIKH; UniProt P16615 171-190, looked up, fragment)”, the “Total inflammatory foci (Mean ± SEM)” value ([1]; SEM) was 2.00 ± 0.00, the “Severity of lesions, Atria … (%), Mild” value [1] was 1 (20) % and the “Severity of lesions, Ventricle … (%), Mild” value [1] was 1 (20) %. For the same substance, the “Severity of lesions, Atria … (%), Normal” value [1] was 4, the “Severity of lesions, Ventricle … (%), Normal” value [1] was 4 and the “Severity of lesions, Atria … (%), Severe” value [1] was 0 (0) %. The “Severity of lesions, Ventricle … (%), Severe” value [1] was 0 (0) %.
“SERCA2a 311-330: N-terminally acetylated 20-mer peptide of SERCA2a, residues 311-330 (Ac-LPAVITTCLALGTRRMAKKN; UniProt P16615 311-330, looked up, fragment)” was tested, and the “Total inflammatory foci (Mean ± SEM)” value [1] was 0, the “Severity of lesions, Atria … (%), Mild” value [1] was 0 (0) % and the “Severity of lesions, Ventricle … (%), Mild” value [1] was 0 (0) %. The “Severity of lesions, Atria … (%), Normal” value [1] was 5, the “Severity of lesions, Ventricle … (%), Normal” value [1] was 5 and the “Severity of lesions, Atria … (%), Severe” value [1] was 0 (0) %. The “Severity of lesions, Ventricle … (%), Severe” value [1] was 0 (0) %.
With “SERCA2a 951-970: N-terminally acetylated 20-mer peptide of SERCA2a, residues 951-970 (Ac-PLPLIFQITPLNVTQWLMVL; UniProt P16615 951-970, looked up, fragment)” the “Total inflammatory foci (Mean ± SEM)” value ([1]; SEM) was 40.00 ± 39.00, the “Severity of lesions, Atria … (%), Mild” value [1] was 1 (10) % and the “Severity of lesions, Ventricle … (%), Mild” value [1] was 0 (0) %. For the same substance, the “Severity of lesions, Atria … (%), Normal” value [1] was 8, the “Severity of lesions, Ventricle … (%), Normal” value [1] was 9 and the “Severity of lesions, Atria … (%), Severe” value [1] was 1 (10) %. The “Severity of lesions, Ventricle … (%), Severe” value [1] was 1 (10) %.
With “SERCA2a 471-490: N-terminally acetylated 20-mer peptide of SERCA2a, residues 471-490 (Ac-CNSVIKQLMKKEFTLEFSRD; UniProt P16615 471-490, looked up, fragment)” the “Total inflammatory foci (Mean ± SEM)” value [1] was 0, the “Severity of lesions, Atria … (%), Mild” value [1] was 0 (0) % and the “Severity of lesions, Ventricle … (%), Mild” value [1] was 0 (0) %. For the same substance, the “Severity of lesions, Atria … (%), Normal” value [1] was 5, the “Severity of lesions, Ventricle … (%), Normal” value [1] was 5 and the “Severity of lesions, Atria … (%), Severe” value [1] was 0 (0) %. For the same substance, the “Severity of lesions, Ventricle … (%), Severe” value [1] was 0 (0) %.
For “SERCA2a 31-50: N-terminally acetylated 20-mer peptide of SERCA2a, residues 31-50 (Ac-KLKERWGSNELPAEEGKTLL; UniProt P16615 31-50, looked up, fragment)”, the “Total inflammatory foci (Mean ± SEM)” value ([1]; SEM) was 8.00 ± 0.00, the “Severity of lesions, Atria … (%), Mild” value [1] was 0 (0) % and the “Severity of lesions, Ventricle … (%), Mild” value [1] was 0 (0) %. For the same substance, the “Severity of lesions, Atria … (%), Normal” value [1] was 5, the “Severity of lesions, Ventricle … (%), Normal” value [1] was 4 and the “Severity of lesions, Atria … (%), Severe” value [1] was 0 (0) %. For the same substance, the “Severity of lesions, Ventricle … (%), Severe” value [1] was 0 (0) % and the “Cytokine pattern of peptides inducing mild disease” value [2] was “produced mainly IFN-γ”.
